Test [1] relates to PC-3. Nature of the test: Inhibition of growth of human PC3 cell line at 20 ug/ml. In kind it is functional. In a few lines: (§1)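 Growth assay in human prostate cancer cells (LNCaP in RPMI, PC-3 in DMEM, each with 10% fetal calf serum and antibiotics). Cells were exposed to compound for 2 days. Value is % inhibition of cell growth at 20 μg/ml. Variation between replicate experiments was ≤5%.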

The subject of test [2] is LNCaP. Nature of the test: Inhibition of growth of human LNCaP cell line at 20 ug/ml. Type of test: functional. In outline:
as §1

The structures appear in SMILES notation.

A word on the inhibition: it is how much of the control response was suppressed. As to `O=C(/C=C(O)/C=C/c1ccc(CO)o1)/C=C/c1ccc(CO)o1`, the inhibition at 20 µg/mL in test [1] and in test [2] was 37% throughout.

The values are drawn from ChEMBL document CHEMBL1138035, “Antitumor agents. 250. Design and synthesis of new curcumin analogues as potential anti-prostate cancer agents” (J Med Chem, 2006).
